In brackets after ≈: the same amount, converted by molar mass.
How the values were obtained:
[1] = Thermodynamic solubility of compound in buffer at 298 +/- 0.1 K after 24 hrs by shake flask method; assay type: physicochemical; conditions: read-out: Therm_solubility
Method in brief: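 Shake flask at 298 K (±0.1 K). Phosphate buffer pH 7.4 (I = 0.15 mol L−1) was stirred with solid for 24 h, an equilibration time chosen from kinetic plateau experiments. Aliquot was centrifuged 5 min at 298 K, then isothermally filtered (0.45 μm) and diluted. Concentration was read by UV spectrophotometry (200–400 nm). Value is the mean of at least three replicates.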

[2] = 1-octanol/buffer distribution co-efficient, log D of compound at pH 7.4 at 298 K after 24 hrs by shake flask method; assay type: physicochemical
Method in brief: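 Shake flask. Buffer (pH 7.4) and 1-octanol were pre-saturated by vigorous mixing for 24 h at 298 K (±0.1 K) and then allowed to separate. Compound was dissolved in the buffer-saturated octanol as stock, then mixed with the octanol-saturated buffer for 24 h at 298 K. Both phases were quantified by UV spectrophotometry against calibration curves. D = Coct/Cbuf.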

[3] = 1-octanol/buffer partition co-efficient of compound in neutral form at pH 7.4 at 298 K after 24 hrs by shake flask method; assay type: physicochemical; conditions: pH 7.4, 24 h
[4] = 1-hexane/buffer partition co-efficient of compound in neutral form at pH 7.4 at 298 K after 24 hrs by shake flask method; assay type: physicochemical; conditions: pH 7.4, 24 h
Rattus norvegicus = organism: Rattus norvegicus; assay: Modulation of glutamate receptor in synaptosomes of rat brain cortex assessed as change in glutamate-induced 45Ca2+ uptake (K43/21) after 5 mins by liquid scintillation counting method; assay type: subcellular; set-up: concentration or dose not given beside the values
Method in brief: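 Cortical synaptosomes (P2 fraction) from 9–10-day-old rats suspended in HEPES buffer pH 7.4 (NaCl, KCl, glucose; protein 1.5–2 mg mL−1), final Ca2+ 1.25 mM. 45Ca2+ uptake stimulated with 200 μM glutamate, 5 min at […]; stopped by GF/B filtration and three cold-buffer washes; beta counting. Uptake = stimulated minus unstimulated label, % of control; triplicate.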

[5] = Apparent permeability of compound at 5 mM using permeapad barrier at pH 7.4 at 298 K by spectrophotometric method; assay type: ADME; conditions: not told
Method in brief: (§1)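 Franz diffusion cell at 298 K (±0.1 K). The donor (lower) chamber held 8 ml of drug solution, approximately 5 mM, in phosphate buffer saline (74 mM phosphate, pH 7.3–7.4, 280–290 mOsm with NaCl). The acceptor chamber held 1.5 ml buffer. Barrier was Permeapad or the support layer alone, without phospholipids. Cumulative permeated moles per barrier area were plotted against time in seconds. Replicates were at least triplicate, and Papp is the mean of the replicates.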

[6] = Permeability of compound at 5 mM using support layer at pH 7.4 at 298 K by spectrophotometric method; assay type: ADME; conditions: not told; method in brief: as §1
[7] = Permeability of compound at 5 mM using lipid layer at pH 7.4 at 298 K by spectrophotometric method; assay type: ADME; conditions: not told
[8] = 1-hexane/buffer distribution co-efficient, log D of compound at pH 7.4 at 298 K after 24 hrs by shake flask method; assay type: physicochemical; conditions: pH 7.4, 24 h

Compound	solubility thermodynamic at 24 h [1] [mM]	logD at 24 h [2]	K [3]	K [4]	Activity (Rattus norvegicus) [%]	Papp at 5000 µM [5] [×10⁻⁶ cm/s]	Papp at 5000 µM [6] [×10⁻⁶ cm/s]	Papp at 5000 µM [7] [×10⁻⁶ cm/s]	logD [8]
Cc1ccc(Nc2nc(CC(C)NC3CC(C)(C)NC(C)(C)C3)ns2)cc1 (configuration not stated)	8.37 (≈ 3240 µg/mL)	0.82	4.44 ×10⁴ No_unit	89.3	128	12.2	26.3	22.8	–
CC(Cc1nsc(NC2CC2)n1)NC1CC(C)(C)NC(C)(C)C1 (configuration not stated)	310 (≈ 105000 µg/mL)	0.0828	3.19 ×10³ No_unit	655.5	86	5.4	27.6	6.8	–
CC(O)Cc1nsc(Nc2ccc(Cl)cc2)n1 (configuration not stated)	0.484 (≈ 130 µg/mL)	2.58	380	0.46	89	–	–	–	–
CC(Cc1nsc(Nc2ccc(Cl)cc2)n1)NC1CC(C)(C)NC(C)(C)C1 (configuration not stated)	3.72 (≈ 1520 µg/mL)	0.262	1.22 ×10⁴ No_unit	73	172	8.6	21.9	14.1	–
CC(O)Cc1nsc(Nc2ccc(Cl)c(Cl)c2)n1 (configuration not stated)	–	2.79	610	0.17	51	–	–	–	–
Cc1ccc(Nc2nc(CC(C)O)ns2)cc1 (configuration not stated)	2.19 (≈ 546 µg/mL)	2.65	445	0.31	85	–	–	–	–
CC(O)Cc1nsc(Nc2ccc(F)cc2)n1 (configuration not stated)	3.4 (≈ 861 µg/mL)	2.5	316	0.32	88	–	–	–	–
CSc1cccc(Nc2nc(CC(C)NC3CC(C)(C)NC(C)(C)C3)ns2)c1 (configuration not stated)	12 (≈ 5040 µg/mL)	0.643	2.92 ×10⁴ No_unit	92.9	117	10.1	22.8	18.2	–
CC(O)Cc1nsc(Nc2ccc(F)c(Cl)c2)n1 (configuration not stated)	–	2.35	226	0.16	75	–	–	–	–
Cc1ccc(Cl)cc1Nc1nc(CC(C)O)ns1 (configuration not stated)	0.445 (≈ 126 µg/mL)	3.02	–	0.56	88	–	–	–	–
CSc1cccc(Nc2nc(CC(C)O)ns2)c1 (configuration not stated)	–	1.97	94	0.48	86.7	–	–	–	–
CC(Cc1nsc(Nc2ccc(Cl)c(Cl)c2)n1)NC1CC(C)(C)NC(C)(C)C1 (configuration not stated)	7.45 (≈ 3300 µg/mL)	1.1	–	72.3	305	9.8	15.7	26.1	–
CC(Cc1nsc(Nc2ccc(F)cc2)n1)NC1CC(C)(C)NC(C)(C)C1 (configuration not stated)	18.2 (≈ 7130 µg/mL)	0.881	5.06 ×10⁴ No_unit	158	112	8.7	16.3	18.6	–
CC(Cc1nsc(Nc2ccc(Br)cc2)n1)NC1CC(C)(C)NC(C)(C)C1 (configuration not stated)	3.49 (≈ 1580 µg/mL)	0.31	1.36 ×10⁴ No_unit	85	82	6.5	25.8	9.5	–
Cc1cc(Nc2nc(CC(C)O)ns2)no1 (configuration not stated)	–	1.65	45	0.18	109	–	–	–	–
COc1ccc(Nc2nc(CC(C)O)ns2)cc1 (configuration not stated)	3.04 (≈ 807 µg/mL)	2.31	205	0.58	108	–	–	–	–
Cc1ccc(Nc2nc(CC(C)O)ns2)cc1Cl (configuration not stated)	0.483 (≈ 137 µg/mL)	3.02	1.038 ×10³ No_unit	1.68	87	–	–	–	–
CC(Cc1nsc(Nc2ccc(F)c(Cl)c2)n1)NC1CC(C)(C)NC(C)(C)C1 (configuration not stated)	9.24 (≈ 3940 µg/mL)	0.699	3.25 ×10⁴ No_unit	42	189	13.9	25.4	30.9	–
Cc1cc(Nc2nc(CC(C)NC3CC(C)(C)NC(C)(C)C3)ns2)no1 (configuration not stated)	14.1 (≈ 5340 µg/mL)	-0.426	–	258.6	108	3.4	31.7	3.7	–
Cc1ccc(Nc2nc(CC(C)NC3CC(C)(C)NC(C)(C)C3)ns2)cc1Cl (configuration not stated)	5.57 (≈ 2350 µg/mL)	1.04	7.31 ×10⁴ No_unit	20.6	214	13.5	20.6	39.5	0.0031
Cc1ccc(Cl)cc1Nc1nc(CC(C)NC2CC(C)(C)NC(C)(C)C2)ns1 (configuration not stated)	4.86 (≈ 2050 µg/mL)	0.839	4.56 ×10⁴ No_unit	112.8	177	14.4	30.8	26.9	–

— ChEMBL document CHEMBL4261485, “Towards the rational design of novel drugs based on solubility, partitioning/distribution, biomimetic permeability and biological activity exemplified by 1,2,4-thiadiazole derivatives” (Medchemcomm, 2017)
